# Results from ChEMBL document CHEMBL3044605, “Inhibition of the Fe(4)S(4)-cluster-containing protein IspH (LytB): electron paramagnetic resonance, metallacycles, and mechanisms” (J Am Chem Soc, 2010).
# Target: T1, 4-hydroxy-3-methylbut-2-enyl diphosphate reductase (Aquifex aeolicus (strain VF5), UniProt O67625)
# T1 sequence (O67625 whole entry): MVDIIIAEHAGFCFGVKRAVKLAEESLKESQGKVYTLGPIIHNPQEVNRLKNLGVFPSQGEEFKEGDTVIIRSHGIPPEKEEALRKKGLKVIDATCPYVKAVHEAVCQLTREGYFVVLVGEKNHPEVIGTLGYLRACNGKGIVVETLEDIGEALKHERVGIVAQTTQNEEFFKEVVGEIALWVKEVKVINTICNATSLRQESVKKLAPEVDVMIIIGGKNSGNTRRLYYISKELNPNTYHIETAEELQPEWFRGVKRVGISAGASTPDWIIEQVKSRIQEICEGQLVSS
# Assay: Inhibition of Aquifex aeolicus IspH expressed in Escherichia coli BL21 (DE3) using HMBPP substrate
# Format: single protein
# Method in brief: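 A. aeolicus IspH expressed in BL-21(DE3), Ni-NTA purified, Fe4S4 cluster reconstituted anaerobically (DTT, sulfur, FeCl3; A410/A280 ≥0.38). Anaerobic assay, room temp, pH 8.0 Tris/NaCl/glycerol buffer, 0.4 mM dithionite, 2 mM methyl viologen, 72 nM IspH. Inhibitor preincubated 10 min, then 34 μM HMBPP added. Initial rates at 732 nm, dose-response fit for IC50; Ki via Cheng-Prusoff (KM 7 μM).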
SMILES,IC50 [µM],Ki [nM]
C#CCOP(=O)(O)OP(=O)(O)O [PROP-2-YNYL DIPHOSPHATE],6.7,
C[n+]1cccc(CC(O)(P(=O)(O)O)P(=O)(O)O)c1,> 1000,
N#CCCOP(=O)(O)OP(=O)(O)O [2-CYANOETHYL DIPHOSPHATE],53,
O=P(O)(O)OP(=O)(O)OCc1ccc(Cl)nc1,3700,
O=P(O)(O)C(O)(Cc1cccnc1)P(=O)(O)O [RISEDRONIC ACID],> 1000,
CC(Cc1cccnc1)(P(=O)(O)O)P(=O)(O)O,> 1000,
N#CCOP(=O)(O)OP(=O)(O)O [CYANOMETHYL DIPHOSPHATE],245,
O=P(O)(O)OP(=O)(O)OCc1cccnc1,38,
O=P(O)(O)OP(=O)(O)OCc1ccncc1 [(PYRIDIN-4-YL)-METHYL-DIPHOSPHATE],149,
O=P(O)(O)OP(=O)(O)OCCc1cccnc1 [PYRIDIN-3-YL-ETHYL-DIPHOSPHATE],9.1,1200
Cc1ccc[n+](CC(O)(P(=O)([O-])O)P(=O)(O)O)c1 (configuration not stated),540,
O=P(O)(O)C(O)(Cc1ccccn1)P(=O)(O)O,485,
Cc1ccnc(NC(P(=O)(O)O)P(=O)(O)O)c1,67,
O=P(O)(O)OP(=O)(O)OCc1ccccn1 [(PYRIDIN-2-YL)-METHYL-DIPHOSPHATE],1200,
O=P(O)(O)C(Cc1cccnc1)P(=O)(O)O,> 1000,
O=P(O)(O)OP(=O)(O)OCC#CCO [4-HYDROXYBUT-2-YNYL DIPHOSPHATE],26,
O=P(O)(O)C(CNc1ccccn1)P(=O)(O)O,> 1000,
C#CCCOP(=O)(O)OP(=O)(O)O [BUT-3-YNYL DIPHOSPHATE],0.45,60
O=P(O)(O)OP(=O)(O)OCCCc1cccnc1 [PYRIDIN-3-YL-PROPYL-DIPHOSPHATE],463,
C#CCCCOP(=O)(O)OP(=O)(O)O [PENT-4-YNYL DIPHOSPHATE],6.5,
